Source: PubChem BioAssay
Sampled rows, rich in hits. Any-hit rate of the full collection: about 3.5%.
MrgX1 antag = blocks BAM8-22 activation of human MrgX1 receptor | 310,000 compounds, 1.3% hits | Q96LB2 | B-score at 10 µM | MRGX1-HEK293 calcium flux, Fluo-4, BAM8-22 antagonism; stronger effect = lower value;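 active means calcium-response B-score plate-corrected more than 3 library SD below zero, starting fluorescence within 5 deviations, no agonist response on first addition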;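 further: peak minus trough fluorescence over baseline after final BAM8-22 challenge near maximal dose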
Target sequence (Q96LB2 whole entry, looked up): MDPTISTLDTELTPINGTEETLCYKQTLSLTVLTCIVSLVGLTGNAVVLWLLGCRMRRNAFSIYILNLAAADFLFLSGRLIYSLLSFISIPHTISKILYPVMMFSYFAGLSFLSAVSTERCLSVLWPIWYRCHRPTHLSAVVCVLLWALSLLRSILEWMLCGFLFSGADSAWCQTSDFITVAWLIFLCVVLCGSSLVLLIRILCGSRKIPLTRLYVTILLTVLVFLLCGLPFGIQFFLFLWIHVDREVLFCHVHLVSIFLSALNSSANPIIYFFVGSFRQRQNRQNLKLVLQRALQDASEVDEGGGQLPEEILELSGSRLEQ
MrgX1 allo act = allosterically activates human MrgX1 receptor signaling; 310,000 compounds, 0.63% hits; B-score at 10 µM; MrgX1-HEK293, Fluo-4 calcium flux, FDSS; stronger effect = higher value; Q96LB2;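 active means plate-corrected calcium response at least 3 library SD above typical, normal starting fluorescence, not activating the receptor alone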;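 further: compound read alongside a low EC10 to EC30 dose of BAM8-22 agonist; peak minus trough fluorescence over baseline measured at the second addition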
RGS4 block = inhibitors of human RGS4; HEK293 M3R/RGS4 inducible, Fluo-4 calcium flux; stronger effect = higher value; triggered by carbachol at its EC20; B-score at 10 µM; 310,000 compounds, 0.45% hits;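 active means B-score, a plate-corrected calcium signal, over three deviations above library mean, with baseline fluorescence within five deviations of library mean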;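 further: RGS4 expression induced by doxycycline in cells with stable M3 receptor; B-score is computed from the integrated fluorescence ratio over baseline after carbachol; higher B-score means a larger calcium signal and so more RGS4 inhibition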
Target sequence (P49798 whole entry, looked up): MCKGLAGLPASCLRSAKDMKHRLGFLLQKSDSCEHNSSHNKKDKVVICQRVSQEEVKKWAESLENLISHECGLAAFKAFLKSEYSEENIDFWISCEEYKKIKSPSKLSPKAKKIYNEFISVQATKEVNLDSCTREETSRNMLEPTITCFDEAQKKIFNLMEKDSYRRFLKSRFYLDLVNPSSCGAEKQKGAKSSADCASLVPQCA
MrgX1 ag = agonists of human MrgX1 receptor; Q96LB2; B-score at 10 µM; 310,000 compounds, 0.44% hits; MrgX1-HEK293 cells, Fluo-4 calcium fluorescence, agonist mode; stronger effect = higher value;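 active means calcium response B-score plate-corrected fluorescence ratio at least 3 library SD, with starting fluorescence B-score inside 5 SD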
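Assay system: stable human MrgX1 HEK293 cell line. Quantity: 15,000 cells per well. Schedule: cells plated overnight, dye loaded 0.5 h 37 °C, 0.5 h room temperature. Detection: Fluo-4 NW calcium-flux fluorescence, kinetic read. Read-out basis: peak-minus-minimum fluorescence over baseline, converted to B scores. Control set: positive and negative control wells on each plate.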
RGS4 pot = RGS4 potentiation or activation; HEK293 M3R/inducible RGS4, carbachol calcium flux Fluo4; stronger effect = lower value; B-score at 10 µM; 310,000 compounds, 0.92% hits;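 active means B-score of the integrated calcium signal more than 4 SD below the library mean, with starting fluorescence not abnormally high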;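 further: negative B-score means reduced calcium response which marks RGS4 activation or potentiation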
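Reagent: ECmax carbachol challenge; Test system: M3R-expressing HEK293 line, RGS4 induced by doxycycline; Schedule: overnight RGS4 induction, 30 min dye load 37 °C, 20 min compound RT; Detection: calcium dye Fluo4 fluorescence; Read-out: Agonist-evoked peak-minus-minimum fluorescence over baseline, integrated ratio, B score.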
Of the large screens only hits and unclear results are named; the others gave an inactive call.

O=C1NC(=S)N(c2ccccc2)C(=O)C1C(c1ccncc1)C1C(=O)NC(=S)N(c2ccccc2)C1=O (configuration not stated)	MrgX1 antag -7.61
CN1C(=O)C(=Cc2ccc(N3CCCCCC3)o2)C(=O)N(C)C1=S	MrgX1 ag 29 (no result: RGS4 block, RGS4 pot)
O=[N+]([O-])c1ccc(N2CCNCC2)cc1N1CCCCCC1	MrgX1 allo act 11.4
CC1CCC(NCCc2ccc3c(c2)OCO3)CC1 (configuration not stated)	RGS4 pot -7
N/C(=N\N=C\c1ccc(O)cc1O)N[N+](=O)[O-]	none
CC(C)(C)NC(=S)/N=C(\N)N[N+](=O)[O-]	none
O=C(NC(Cc1cnc[nH]1)C(=O)O)c1ccccc1 (configuration not stated)	none
C[N+]1(CCC(C(N)=O)(c2ccccc2)c2ccccc2)CCCCC1	RGS4 pot -7
C=CCN1C(=O)/C(=C/c2cc(C)n(-c3ccccn3)c2C)C(=O)NC1=S	MrgX1 antag -5.2
COc1ccc(CC(C)NCCC(c2ccccc2)c2ccccc2)cc1 (configuration not stated)	RGS4 pot -7.43
O=[N+]([O-])c1ccccc1-c1cc(-c2ccccc2)cc(-c2ccccc2)[n+]1Cc1ccccc1Cl	MrgX1 antag -7.01, RGS4 pot -10.2
CC[N+]12CCC(CC1)C(C(O)(c1ccccc1)c1ccccc1)C2 (configuration not stated)	RGS4 pot -8
Cc1ccccc1-n1c(O)c(/C=C2/C(c3ccccc3)=Nc3ccccc32)c(=O)[nH]c1=O	none
CN1C[C@H](CO)C=C2c3cccc4[nH]cc(c34)C[C@H]21	MrgX1 ag 35.6
Cc1c(Br)c(=O)oc2cc(OCC(=O)N3C[C@H]4C[C@@H](C3)c3cccc(=O)n3C4)ccc12	RGS4 pot -7.5
CCCCCSc1cc(OC)c(CCN(C)C)cc1OC	RGS4 pot -7.7
CCOC(=O)C1=CC(=C2C(=O)N(CC)C(=S)N(CC)C2=O)c2ccccc2O1	none
C=C(C)[C@@H]1C2C(=O)O[C@H]1[C@H]1OC(=O)[C@@]34OC3C[C@]2(O)[C@@]14C (some centres not stated)	MrgX1 antag -6.38 (no result: RGS4 block, RGS4 pot)
CCCCOP(=O)(CN1CCOCC1)OCCCC	none
CC1=Nc2ccccc2/C1=C/c1c(O)n(C)c(=O)[nH]c1=O	MrgX1 allo act 8.1
CN1C(=O)C(=Cc2ccccc2OCc2ccccc2Cl)C(=O)N(C)C1=O	none
Cc1cc(Oc2ccc(C(F)(F)F)cc2[N+](=O)[O-])c2c3c(c(=O)oc2c1)CCCC3	RGS4 pot -7.42
CC/C(=C\C=C\[C@@H]1C=C[C@@H]2CCC[C@H]2[C@@H]1C(=O)c1ccc[nH]1)[C@@H]1O[C@@H]([C@@H](C)C(=O)O)CC[C@@H]1C	MrgX1 ag 35, RGS4 pot -8.2
CCC1(C)OC(c2ccccc2)=C/C(=C/C=C2C(=O)NC(=O)NC2=O)O1 (configuration not stated)	none (no result: MrgX1 antag, MrgX1 allo act, MrgX1 ag)
O=C1NC(=S)N(c2ccccc2)C(=O)/C1=C/c1ccco1	none
O=[N+]([O-])c1ccc(-[n+]2c(-c3ccccc3)cc(-c3ccccc3)cc2-c2ccccc2)cc1	MrgX1 allo act 8.42
Cc1c(C(c2ccc(Br)cc2)c2c(O)c3ccccc3oc2=O)c(=O)n(-c2ccccc2)n1C (configuration not stated)	none
CN(C)CC#CCOCCOCCC#N	none
O=C(Nc1ccc(Cl)cc1C(=O)c1ccccc1)c1ccc(Br)o1	none
Cc1c(C)c2ccc(OCC(=O)N3C[C@H]4C[C@@H](C3)c3cccc(=O)n3C4)c(C)c2oc1=O	RGS4 pot -8.7
COc1cccc(C2CCN(CC(=O)Nc3cc(Cl)ccc3OC)CC2O)c1 (configuration not stated)	none
N#CC(C#N)=Cc1cccnc1	MrgX1 antag -4.59
CCN(CC)C(=O)c1ccc2c(c1)C1C(Cl)C(Sc3ccccc3[N+](=O)[O-])CC1C(C(=O)O)N2 (configuration not stated)	MrgX1 antag -6.7
Cc1cccc(-n2c(/C=C/c3ccccn3)nc3ccccc3c2=O)c1	none
O=C(c1ccc(Cl)cc1)C1CCCN(Cc2cccc3ncccc23)C1 (configuration not stated)	none
COc1ccc(NS(=O)(=O)c2ccc(OCC(=O)N3CCN(C)CC3)cc2)cc1Cl	none
COc1ccc(CNCCc2c(C)[nH]c3ccc(OC(F)(F)F)cc23)c(OC)c1	MrgX1 antag -4.7
COc1ccccc1/C=N/N=C(/N)N[N+](=O)[O-]	MrgX1 antag -7.7
Cc1ccc(S(=O)(=O)N2CC3CC(C2)c2cccc(=O)n2C3)cc1 (configuration not stated)	none
O=c1[nH]c(=O)n(C2CCCCC2)c(O)c1/C=C/C=Nc1ccccc1	MrgX1 antag -5.05
Cc1cc(OC(C)C(=O)N[C@H](C(=O)O)c2ccccc2)c2c3c(c(=O)oc2c1)CCC3 (some centres not stated)	none
O=C1NC(=S)N(c2ccc(F)cc2)C(=O)/C1=C/c1ccccc1O	none
CCOC(=O)C1(CCc2ccccc2)CCN(C2CCSCC2)CC1	none
CC(C)[N+]12CCC(CC1)C(C(O)(c1ccccc1)c1ccccc1)C2 (configuration not stated)	RGS4 pot -8.4
CCn1c(NN=O)nc2ccccc21	none
COC(=O)C(Cc1ccc(N(CCCl)CCCl)cc1)N=Cc1ccccc1O (configuration not stated)	RGS4 pot -7.13
CN=C1CN(O)C(c2ccccc2)=c2cc(Cl)ccc2=N1	MrgX1 allo act 9.57
Cc1ccc(NP(=O)(Oc2ccccc2F)Oc2ccccc2F)cc1C	none
Cc1cc(/C=C2/C(=O)NC(=O)N(Cc3ccco3)C2=O)c(C)n1-c1ccccc1O	MrgX1 allo act 9.6
CCCC(CCC)C(=O)OC[N+](C)(C)CCOC(=O)C(O)(c1ccccc1)C1CCCC1 (configuration not stated)	none
CN(C)C=C1C(=O)N(C2CCCCC2)C(=O)N(C2CCCCC2)C1=O	MrgX1 ag 52
Brc1ccc2[nH]cc(/C=N/N3CCCCC3)c2c1	none
Cc1cc(Oc2ccc(C(F)(F)F)cc2[N+](=O)[O-])c2c3c(c(=O)oc2c1)CCC3	none
COC(=O)C1=CCCN(C)C1	MrgX1 ag 57
CN1C2CCC1CC(=NO)C2	MrgX1 antag -5.3
